Assay outcomes as filed in PubChem BioAssay.
Most compounds without a hit are left out; they make up all but 1.6% or so of the library.
T cell HTS: T cell immune modulation candidate | 2C CD8+ T cell-vesicle binding, flow cytometry; active compounds read low | response (vesicle binding), % at 7 µM | 330,000 compounds, 0.068% hits | AID 2052;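 active = response, share of CD8 T cells binding vesicles, and their 90th percentile fluorescence all below set limits, cut at about 80% in these data, passing the limit was not always enough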;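 note: values below 100% mean blocked vesicle binding to the CD8+ T cells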
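Assay system – 2C mouse CD8+ T cells · Also added – QL9-loaded Drosophila micro-vesicles · Timing – Cell–vesicle co-incubation 1.5 h at 37 °C, staining 20 min on ice · Signal – flow cytometry of vesicle-bound cells · Measure – percent CD8+ FL2 mean versus row control · Controls – Peptide-free naked vesicles (low) and QL9 vesicles with 0.7% DMSO vehicle (high)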
PfG6PD inh: PfG6PD (Plasmodium falciparum) enzyme inhibition | PfGluPho enzyme, NADPH resazurin-diaphorase fluorescence | inhibition, % at 20 µM | 350,000 compounds, 0.78% hits | AID 504690;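 active = inhibition reaching at least a set limit at 20 µM in the primary screen, cut at about 59% in these data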;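 note: 0% = DMSO wells with substrate and 100% = DMSO wells lacking glucose-6-phosphate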
PKA-R2B activ: activators of human PKA-R2B complex; PKA-R2B holoenzyme dissociation, Cy5-IP20 fluorescence polarization; R2B truncated from residue 108, S112A mutant; 0% DMSO only, 100% 113 µM cGMP; P22694+P31323; AID 504700; activation, % at 11.4 µM; 340,000 compounds, 0.079% hits;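 active = activation above a cutoff set at the mean over all compounds plus 3 SD, cut at about 18% in these data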;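 note: higher means more holoenzyme dissociation and a rise in polarization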
PKA-R1A activ: activators of PKA-R1A complex. PKA-R1A dissociation, Cy5-IP20 fluorescence polarization; scaled: DMSO 0%, 113 µM cGMP 100%. activation, % at 11.4 µM. AID 504707. 340,000 compounds, 0.083% hits;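 active = percent activation above the mean of all tested compounds plus 3 SD, cut at about 19% in these data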;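 note: higher means more PKAc released from R1A so a rise in polarization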
HKDC1 inhibitor: blocks human hexokinase HKDC1 activity; Q2TB90; recombinant HKDC1, G6PDH/diaphorase resazurin coupled fluorescence; 340,000 compounds, 0.16% hits; inhibition, % at 20 µM;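 active = inhibition above about 35% when tested at 20 µM, limit read from the data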;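 note: plate controls were DMSO wells with enzyme for no effect and DMSO wells lacking enzyme for full effect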
Target sequence (Q2TB90 whole entry, looked up): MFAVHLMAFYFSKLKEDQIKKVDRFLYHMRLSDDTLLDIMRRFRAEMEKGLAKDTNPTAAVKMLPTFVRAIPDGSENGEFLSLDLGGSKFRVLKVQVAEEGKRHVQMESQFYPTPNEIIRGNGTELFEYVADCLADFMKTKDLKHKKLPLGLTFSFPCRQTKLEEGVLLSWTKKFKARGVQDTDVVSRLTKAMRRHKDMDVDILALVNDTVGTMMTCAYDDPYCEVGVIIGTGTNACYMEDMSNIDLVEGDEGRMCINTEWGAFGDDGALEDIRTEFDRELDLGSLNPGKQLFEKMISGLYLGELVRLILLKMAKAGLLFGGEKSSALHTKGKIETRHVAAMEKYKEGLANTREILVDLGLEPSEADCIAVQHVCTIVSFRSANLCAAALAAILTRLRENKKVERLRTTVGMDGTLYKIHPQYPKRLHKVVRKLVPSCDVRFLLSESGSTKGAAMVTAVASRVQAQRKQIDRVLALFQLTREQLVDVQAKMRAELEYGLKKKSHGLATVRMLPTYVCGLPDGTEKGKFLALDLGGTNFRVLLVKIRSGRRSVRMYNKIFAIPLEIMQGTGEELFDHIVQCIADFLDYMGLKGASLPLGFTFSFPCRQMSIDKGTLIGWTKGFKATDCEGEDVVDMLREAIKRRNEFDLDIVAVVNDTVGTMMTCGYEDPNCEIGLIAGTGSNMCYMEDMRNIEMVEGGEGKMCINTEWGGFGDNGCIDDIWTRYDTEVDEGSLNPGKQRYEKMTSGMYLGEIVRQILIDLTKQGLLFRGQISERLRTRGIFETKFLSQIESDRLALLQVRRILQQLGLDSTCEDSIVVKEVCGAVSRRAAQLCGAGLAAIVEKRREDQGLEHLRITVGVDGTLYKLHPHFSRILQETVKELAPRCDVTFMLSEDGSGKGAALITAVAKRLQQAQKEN
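Assay system: recombinant HKDC1 hexokinase; detection: coupled resazurin fluorescence, excitation 525 nm, emission 613 nm; benchmarks: DMSO-plus-enzyme-mix negative control, buffer-substituted positive control; compound dosing: single 20 µM dose; schedule: 90 min at room temperature in dark; also added: glucose plus 1 mM ATP as hexokinase substrates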
ATG4B inh: inhibitors of human ATG4B cysteine protease; Q9Y4P1; ATG4B cleavage of LC3-PLA2, NBD-HPC fluorescence, 1 h; inhibition, % at 8.33 µM; 340,000 compounds, 0.51% hits; in the data active = inhibition above about 40%
R2B FP artifact: fluorescence polarization artifact in PKA-R2B activator counter-screen; shares compounds with PKA-R2B activ; activation, % at 11.4 µM; FP artifact counterscreen; 270 compounds, 6% hits; in the data active = activation above about 20%;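 note: Cy5 labelled IP20 peptide probe with compound but no PKA protein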
PKA-R2B confirm: PKA-R2B complex activation, confirmation; shares compounds with PKA-R2B activ; fluorescence polarization; activation, % at 11.4 µM; 270 compounds, 9% hits; in the data active = activation above about 19%
An asterisk follows results filed as active; · = no result shown.

SMILES	T cell HTS	PfG6PD inh	PKA-R2B activ	PKA-R1A activ	HKDC1 inhibitor	ATG4B inh	R2B FP artifact	PKA-R2B confirm
CNC(=O)C1CC(=O)N(c2ccc(OCC(=O)Nc3ccccc3)cc2)C1 (stereo not drawn)	·	5.8	6.3	-21.2	2.5	11.5	·	·
COc1cccc(CNC(=O)CCSCc2ccccc2F)c1	895.6	0.9	20.2*	5.3	3.9	3.9	-2.2	-0.6
NS(=O)(=O)c1ccc(CCNC(=O)c2ccc(Cl)c(S(=O)(=O)N3CCCCC3)c2)cc1	137.3	2.6	18.4*	-0.2	-0.7	-13.0	4.1	5.5
CC(=O)Nc1ccc2c(c1)Cc1ccc(Cl)cc1-2	·	-6.5	-3.7	4.6	4.1	-1.2	·	·
COc1ccc(/C=C/C(=O)OCC(=O)NC2CCCCC2C)c(OC)c1 (stereo not drawn)	461.7	1.4	4.0	-3.8	1.9	-9.6	·	·
Cc1onc(-c2ccccc2)c1C(=O)Nc1ccc(Br)cc1Cl	578.9	-5.6	19.1*	2.0	1.4	0.6	5.7	0.1
Cc1ccc(-n2c(N)c(C(=O)Nc3c(C)n(C)n(-c4ccccc4)c3=O)c3nc4ccccc4nc32)cc1	280.4	-1.1	-5.0	-10.3	3.5	-8.2	·	·
O=C(Nc1cccc(F)c1)Nc1cccc(Cl)c1	231.4	1.5	-8.3	-4.6	1.0	12.4	·	·
O=C1c2ccccc2C(=O)c2c1cccc2-n1nnc2ccccc21	336.0	7.2	-2.2	3.4	2.6	-3.5	·	·
COc1cccc(Nc2nc(NCCO)nc(N3CCCC3)n2)c1	372.4	7.7	22.0*	7.2	-5.8	-8.8	-1.2	1.1
CCC1NC(=O)c2cc(S(N)(=O)=O)c(Cl)cc2N1 (stereo not drawn)	929.7	-3.8	21.3*	10.3	0.0	5.5	4.5	2.1
CCCn1c(SCC(=O)Nc2ccccc2C(=O)NC2CC2)n[nH]c1=O	469.3	14.3	-4.4	-4.3	-5.2	-53.9	·	·
CCN1CCN(Cc2c(C(=O)N/N=C(\C)c3ccc(Cl)c(Cl)c3)nnn2-c2nonc2N)CC1	381.6	·	·	·	·	·	·	·
COCC(=O)Nc1cccc(C(F)(F)F)c1	197.0	5.0	19.2*	5.9	3.2	-8.8	-0.4	-1.1
O=P1(O)CC2=C(CC=CC2)C1	·	-11.7	6.2	-7.1	·	·	·	·
CCOC(=O)c1c(C)oc2c1c(C=NCC1CCCO1)c(O)c1ccccc12 (stereo not drawn)	·	47.0	-13.0	2.6	15.4	6.4	·	·
CCN1C=C(C(=O)c2ccccc2)C(=O)CC1	·	-5.8	20.3*	8.8	-2.5	4.3	2.9	1.6
O=C(NC1CCCCC1)c1c(O)nc2sccn2c1=O	413.0	-3.1	19.7*	4.4	0.1	1.2	7.8	-0.1
COC(=O)[C@@H](NC(=O)c1ccc(OC2CCN(Cc3ccccn3)CC2)cc1)C(C)C	162.9	-8.5	19.5*	6.5	-9.4	20.7	-1.3	-1.6
COc1ccc(S(=O)(=O)N[C@H](C(=O)O)C(C)C)cc1	256.5	-7.5	18.9*	10.5	-8.2	-13.9	4.2	4.1
CCOc1ccc(Oc2ccc(NC(=O)CSc3nncn3C)cc2)cc1	·	-5.9	-13.9	-0.2	-3.6	-3.5	·	·
Cc1cc(C)c(OCCn2ccnc2)c(C)c1	204.4	-17.9	18.4*	-8.4	5.5	6.3	7.5	6.9
CC(C)COC(=O)Cc1c(O)c2ccccc2[nH]c1=O	311.7	4.5	21.2*	15.4	-5.8	1.4	3.6	1.9
COc1ccccc1Oc1ccc(S(=O)(=O)N2CCCCC2)cc1NC(=O)CCNC(C)=O	179.4	9.4	4.6	-1.7	-2.3	-4.2	·	·
COC(=O)N/N=C/c1cn(CCOc2ccccc2)c2ccccc12	463.3	-2.9	20.0*	-0.7	-0.6	12.5	1.9	-0.8
SMILES	T cell HTS	PfG6PD inh	PKA-R2B activ	PKA-R1A activ	HKDC1 inhibitor	ATG4B inh	R2B FP artifact	PKA-R2B confirm
NS(=O)(=O)c1ccc(CCNC(=O)c2ccc(S(=O)(=O)N3CCCCC3)cc2)cc1	308.5	0.7	-13.1	7.4	1.2	3.0	·	·
Cc1ccc(C)c(S(=O)(=O)/N=C2\C=C(NS(=O)(=O)c3ccccc3)C(=O)c3ccccc32)c1	181.7	8.1	-3.2	-1.6	21.2	-4.3	·	·
CCc1ccc(OCC(=O)c2c(O)c3ccccc3oc2=O)cc1	334.5	-21.1	-0.9	-6.1	15.0	1.3	·	·
CCOc1ccc(CC2NCCc3cc(OCC)c(OCC)cc32)cc1OCC (stereo not drawn)	278.7	8.1	19.8*	7.8	-6.8	-4.1	2.4	4.5
CN(C)S(=O)(=O)c1ccc(S(=O)(=O)NCc2cccs2)cc1	433.3	3.3	24.8*	-2.4	-8.3	-6.5	0.0	-0.5
Nc1ccc2c(c1)-c1ccc(F)cc1C2=O	·	15.2	0.5	-9.0	3.1	9.6	·	·
CCC(C)NC(=O)c1ccc(Cl)c(S(=O)(=O)Nc2ccccc2N2CCOCC2)c1 (stereo not drawn)	437.8	10.0	6.9	3.0	3.0	-21.7	·	·
CCC(=O)N1CCN=C1SCc1cccc(F)c1	637.7	-5.5	0.3	-7.8	-3.2	-3.1	·	·
Cc1cc(C)c(S(=O)(=O)NCC(=O)O)cc1C	281.1	-15.2	20.3*	4.3	-8.3	0.2	4.6	3.6
CC1(c2ccccc2)NC(=O)N(CC(=O)Nc2ccc(S(=O)(=O)NC3=NCCCCC3)cc2)C1=O (stereo not drawn)	·	-6.8	3.8	-16.6	-5.6	7.8	·	·
N=C1C(c2ccccc2)=C(O)CN1c1cccc(S(=O)(=O)NCc2ccco2)c1	240.9	1.6	-7.7	-11.4	-2.9	-6.9	·	·
COCCN(C(=O)COC(=O)/C=C/c1cccs1)c1c(N)n(Cc2ccccc2)c(=O)[nH]c1=O	585.3	-13.7	22.9*	5.5	1.1	-4.7	1.8	1.9
COc1ccc(N2CCN(C(=O)c3ccc(OCc4c(C)noc4C)c(OC)c3)CC2)cc1	269.2	-11.4	20.0*	1.3	-1.4	-8.2	3.2	1.8
CN(C)c1ccc(N=Nc2ccc(S(=O)(=O)O)cc2)c2ccccc12	335.4	-23.8	30.2*	-8.1	3.4	10.0	-2.4	11.2
Cc1cccc(C)c1OCC(=O)N(Cc1ccc(Cl)cc1)C1CCS(=O)(=O)C1 (stereo not drawn)	408.8	14.7	-8.2	2.7	-3.2	-8.6	·	·
COc1ccc(NC(=O)CN2CCc3ccccc3C2)c([N+](=O)[O-])c1	680.0	6.8	-0.2	12.0	0.1	-7.5	·	·
CC(=O)Nc1ccc(S(=O)(=O)Nc2cccc3cccnc23)cc1	206.2	-7.2	-1.7	-7.2	7.4	3.1	·	·
